Source: ChEMBL document CHEMBL5653631, “A Potent and Selective ULK1 Inhibitor Suppresses Autophagy and Sensitizes Cancer Cells to Nutrient Stress” (iScience, 2018)
Blank lines part the entries; values can stand above or below the compound they belong to.

Tests used:
[1] = biological target: T1, Activin receptor type-1 (Homo sapiens) (UniProt Q04771); assay: Inhibition of human recombinant ALK2 at 500 nM in presence of ATP by radiometric assay relative to control
T1 sequence (whole entry): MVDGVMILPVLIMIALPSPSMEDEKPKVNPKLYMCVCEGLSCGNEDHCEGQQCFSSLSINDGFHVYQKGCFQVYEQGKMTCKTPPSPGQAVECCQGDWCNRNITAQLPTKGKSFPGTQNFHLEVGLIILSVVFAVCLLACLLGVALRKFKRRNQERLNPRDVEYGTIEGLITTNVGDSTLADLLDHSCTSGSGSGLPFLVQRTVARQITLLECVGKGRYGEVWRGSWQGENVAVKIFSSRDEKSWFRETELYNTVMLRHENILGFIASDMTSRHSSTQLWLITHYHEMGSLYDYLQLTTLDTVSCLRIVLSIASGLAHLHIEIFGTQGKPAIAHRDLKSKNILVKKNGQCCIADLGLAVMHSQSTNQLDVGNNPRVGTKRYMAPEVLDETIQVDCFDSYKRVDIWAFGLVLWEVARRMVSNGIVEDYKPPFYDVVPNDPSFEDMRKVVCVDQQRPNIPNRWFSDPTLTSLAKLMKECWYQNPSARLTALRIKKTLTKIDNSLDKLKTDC
In short: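 Panel of 327 recombinant human kinases, each assayed in vitro by radiometric activity assay in duplicate at a single inhibitor concentration per compound, chosen with reference to its ULK1 inhibition. Activity remaining was expressed as percent of vehicle control, and percent inhibition was calculated as 100 minus percent activity remaining.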

[2] = biological target: MAP kinase-activated protein kinase 3 (Homo sapiens) (UniProt Q16644); assay: Inhibition of human recombinant MAPKAPK3 at 500 nM related to control ULK1
MAP kinase-activated protein kinase 3 (Homo sapiens), sequence (Q16644 whole entry, looked up): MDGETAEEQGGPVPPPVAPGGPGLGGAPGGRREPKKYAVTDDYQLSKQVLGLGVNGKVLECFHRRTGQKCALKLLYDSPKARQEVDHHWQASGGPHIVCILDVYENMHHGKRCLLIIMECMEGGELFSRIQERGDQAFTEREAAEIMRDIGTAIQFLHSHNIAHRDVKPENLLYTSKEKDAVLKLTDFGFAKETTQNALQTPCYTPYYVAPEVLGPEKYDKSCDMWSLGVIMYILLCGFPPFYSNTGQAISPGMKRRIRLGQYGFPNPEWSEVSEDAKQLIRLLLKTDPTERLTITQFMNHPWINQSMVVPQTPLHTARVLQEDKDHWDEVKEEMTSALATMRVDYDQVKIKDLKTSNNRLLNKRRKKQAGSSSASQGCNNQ

[3] = biological target: Ribosomal protein S6 kinase alpha-2 (Homo sapiens) (UniProt Q15349); assay: Inhibition of human recombinant RSK3 at 500 nM related to control ULK1
Ribosomal protein S6 kinase alpha-2 (Homo sapiens), sequence (Q15349 whole entry): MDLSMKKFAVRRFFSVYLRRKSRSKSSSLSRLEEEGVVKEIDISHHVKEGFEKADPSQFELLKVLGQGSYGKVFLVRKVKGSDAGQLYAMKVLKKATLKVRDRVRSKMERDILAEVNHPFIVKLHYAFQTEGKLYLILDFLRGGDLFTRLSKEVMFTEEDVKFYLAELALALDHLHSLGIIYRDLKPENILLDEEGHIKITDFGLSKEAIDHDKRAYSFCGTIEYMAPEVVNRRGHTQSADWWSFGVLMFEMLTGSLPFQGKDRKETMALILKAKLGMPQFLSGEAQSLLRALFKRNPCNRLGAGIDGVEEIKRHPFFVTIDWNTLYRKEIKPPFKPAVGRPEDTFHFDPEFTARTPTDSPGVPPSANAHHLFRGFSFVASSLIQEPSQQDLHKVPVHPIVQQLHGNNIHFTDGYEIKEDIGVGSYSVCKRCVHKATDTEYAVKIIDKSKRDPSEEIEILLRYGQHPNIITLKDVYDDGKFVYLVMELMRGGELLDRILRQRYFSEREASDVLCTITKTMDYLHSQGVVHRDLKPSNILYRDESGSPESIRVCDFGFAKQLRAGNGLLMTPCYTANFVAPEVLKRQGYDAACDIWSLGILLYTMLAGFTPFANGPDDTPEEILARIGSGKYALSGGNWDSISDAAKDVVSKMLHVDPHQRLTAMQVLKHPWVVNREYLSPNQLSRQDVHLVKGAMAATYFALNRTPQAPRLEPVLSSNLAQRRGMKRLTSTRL

[4] = biological target: T2, Serine/threonine-protein kinase TAO2 (Homo sapiens) (UniProt Q9UL54); assay: Inhibition of human recombinant TAO2 at 500 nM related to control ULK1
T2 sequence (whole entry): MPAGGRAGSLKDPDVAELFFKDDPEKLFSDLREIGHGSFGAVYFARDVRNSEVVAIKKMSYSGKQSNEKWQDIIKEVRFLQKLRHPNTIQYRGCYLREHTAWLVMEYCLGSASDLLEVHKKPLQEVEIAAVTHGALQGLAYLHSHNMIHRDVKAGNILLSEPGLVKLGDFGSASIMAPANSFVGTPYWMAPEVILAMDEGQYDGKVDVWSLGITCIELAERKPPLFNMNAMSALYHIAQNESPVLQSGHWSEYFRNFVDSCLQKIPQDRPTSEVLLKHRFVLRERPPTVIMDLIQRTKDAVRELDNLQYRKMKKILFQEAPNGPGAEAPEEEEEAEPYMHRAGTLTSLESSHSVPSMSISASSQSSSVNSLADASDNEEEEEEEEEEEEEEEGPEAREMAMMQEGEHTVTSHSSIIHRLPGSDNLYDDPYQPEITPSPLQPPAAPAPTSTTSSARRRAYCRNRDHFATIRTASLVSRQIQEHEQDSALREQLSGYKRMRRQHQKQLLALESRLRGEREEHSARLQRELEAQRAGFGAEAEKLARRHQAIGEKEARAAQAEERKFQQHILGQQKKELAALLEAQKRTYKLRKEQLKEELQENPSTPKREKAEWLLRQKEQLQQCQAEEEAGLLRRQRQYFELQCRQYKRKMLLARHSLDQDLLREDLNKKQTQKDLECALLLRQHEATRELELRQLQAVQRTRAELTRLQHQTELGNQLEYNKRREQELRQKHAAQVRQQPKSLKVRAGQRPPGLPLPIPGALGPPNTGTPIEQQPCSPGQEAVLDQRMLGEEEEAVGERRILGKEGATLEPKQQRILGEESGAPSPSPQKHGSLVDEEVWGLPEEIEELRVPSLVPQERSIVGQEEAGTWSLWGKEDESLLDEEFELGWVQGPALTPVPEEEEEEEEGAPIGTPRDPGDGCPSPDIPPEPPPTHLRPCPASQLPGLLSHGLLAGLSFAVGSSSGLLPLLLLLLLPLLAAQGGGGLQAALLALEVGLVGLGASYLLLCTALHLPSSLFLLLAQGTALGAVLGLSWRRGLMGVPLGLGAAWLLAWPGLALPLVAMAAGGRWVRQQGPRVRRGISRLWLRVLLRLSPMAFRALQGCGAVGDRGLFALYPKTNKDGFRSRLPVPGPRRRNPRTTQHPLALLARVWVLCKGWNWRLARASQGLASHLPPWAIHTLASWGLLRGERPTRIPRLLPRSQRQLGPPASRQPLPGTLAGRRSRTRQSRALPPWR

[5] = biological target: T3, Serine/threonine-protein kinase 17B (Homo sapiens) (UniProt O94768); assay: Inhibition of human recombinant DRAK2 at 15 nM in presence of ATP by radiometric assay relative to control
T3 sequence (whole entry): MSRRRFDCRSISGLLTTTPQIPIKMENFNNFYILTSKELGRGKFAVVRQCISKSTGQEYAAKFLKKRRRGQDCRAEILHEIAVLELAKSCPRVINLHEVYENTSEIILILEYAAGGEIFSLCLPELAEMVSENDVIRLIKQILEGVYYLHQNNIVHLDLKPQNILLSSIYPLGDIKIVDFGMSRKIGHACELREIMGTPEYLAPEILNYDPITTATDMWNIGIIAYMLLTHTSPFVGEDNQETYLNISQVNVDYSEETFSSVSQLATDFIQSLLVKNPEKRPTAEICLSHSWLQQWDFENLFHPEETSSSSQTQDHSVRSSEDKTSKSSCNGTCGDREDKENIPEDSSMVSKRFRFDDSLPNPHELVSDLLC

[6] = biological target: Serine/threonine-protein kinase 26 (Homo sapiens) (UniProt Q9P289); assay: Inhibition of human recombinant MST4 at 15 nM in presence of ATP by radiometric assay relative to control
Serine/threonine-protein kinase 26 (Homo sapiens), sequence (Q9P289 2-416 limits assumed): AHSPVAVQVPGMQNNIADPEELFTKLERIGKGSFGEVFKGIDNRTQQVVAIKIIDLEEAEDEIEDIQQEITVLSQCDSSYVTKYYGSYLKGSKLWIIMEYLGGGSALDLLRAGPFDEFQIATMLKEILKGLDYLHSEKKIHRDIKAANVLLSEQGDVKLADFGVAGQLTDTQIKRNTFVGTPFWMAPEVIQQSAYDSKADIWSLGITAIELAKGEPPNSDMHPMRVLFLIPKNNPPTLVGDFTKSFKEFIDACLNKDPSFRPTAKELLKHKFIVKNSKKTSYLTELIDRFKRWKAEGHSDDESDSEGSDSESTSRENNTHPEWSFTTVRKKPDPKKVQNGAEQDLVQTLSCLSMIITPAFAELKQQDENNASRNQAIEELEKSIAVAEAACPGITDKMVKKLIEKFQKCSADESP

[7] = biological target: T4, MAPK/MAK/MRK overlapping kinase (Homo sapiens) (UniProt Q9UQ07); assay: Inhibition of human recombinant MOK at 40 nM related to control ULK1
T4 sequence (whole entry): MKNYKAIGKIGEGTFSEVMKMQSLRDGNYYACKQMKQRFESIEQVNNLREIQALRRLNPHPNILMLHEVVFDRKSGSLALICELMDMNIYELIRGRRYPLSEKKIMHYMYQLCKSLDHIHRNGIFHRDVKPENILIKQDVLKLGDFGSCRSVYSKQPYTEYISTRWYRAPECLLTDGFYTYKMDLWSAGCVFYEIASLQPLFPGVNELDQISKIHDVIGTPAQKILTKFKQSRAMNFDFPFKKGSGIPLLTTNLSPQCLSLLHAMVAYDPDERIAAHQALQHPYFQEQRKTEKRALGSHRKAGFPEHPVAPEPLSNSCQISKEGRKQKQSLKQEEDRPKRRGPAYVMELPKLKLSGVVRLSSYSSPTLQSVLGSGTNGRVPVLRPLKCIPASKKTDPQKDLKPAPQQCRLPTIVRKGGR

inhibition [1]: 46% | fold change (FC) [2]: 0 | fold change (FC) [3]: 0.66 | fold change (FC) [4]: 0
SMILES: CNC(=O)c1ccccc1Oc1nc(Nc2cc(OC)c(OC)c(OC)c2)ncc1Br

inhibition [5]: 69% | inhibition [6]: 0%
SMILES: CC(C)[C@H](NC(=O)c1cc(-c2cnn3cc(-c4ccc(OCCN5CCCCC5)cc4)cnc23)cs1)C(F)(F)F

fold change (FC) [7]: 0
SMILES: O=C(N[C@@H](C1CC1)C(F)(F)F)c1cc(-c2cnn3cc(-c4ccc(F)cc4)cnc23)cs1
